ChEMBL document CHEMBL4152188, “Design, synthesis and biological evaluation of C(4) substituted monobactams as antibacterial agents against multidrug-resistant Gram-negative bacteria” (Eur J Med Chem, 2018)
Converted amounts (≈) assume the structure as drawn.

Experiments:
Assay type in all cases: functional
Escherichia coli [1] = assay: Antibacterial activity against extended-spectrum beta-lactamase producing Escherichia coli isolate 212648 after 18 hrs by CLSI broth microdilution method; settings: isolate 212648, 18 h
Escherichia coli [2] = assay: Selectivity index, ratio of MIC for against extended-spectrum beta-lactamase producing Escherichia coli isolate 208687 to MIC for extended-spectrum beta-lactamase producing Escherichia coli isolate 208687 in presence of BPL
Escherichia coli [3] = assay: Antibacterial activity against Escherichia coli isolate 210737 after 18 hrs by CLSI broth microdilution method; settings: isolate 210737, 18 h
Escherichia coli [4] = assay: Antibacterial activity against extended-spectrum beta-lactamase producing Escherichia coli isolate 208687 after 18 hrs by CLSI broth microdilution method; settings: isolate 208687, 18 h
Escherichia coli [5] = assay: Antibacterial activity against extended-spectrum beta-lactamase producing Escherichia coli isolate 208687 after 18 hrs in presence of BPL by CLSI broth microdilution method; settings: isolate 208687, 18 h
Method in brief: (§1)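 CLSI broth microdilution against clinical isolates (ESBL E. coli, KPC-2 MDR K. pneumoniae, IMP-4 MDR P. aeruginosa; five per species). Iron limitation: Mueller-Hinton broth supplemented with 16 mg/liter 2,2'-bipyridyl to complex iron and induce iron uptake systems. Read-out: MIC.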

Escherichia coli [6] = assay: Antibacterial activity against Escherichia coli isolate 210737 after 18 hrs in presence of BPL by CLSI broth microdilution method; settings: isolate 210737, 18 h; method in brief: as §1
Escherichia coli [7] = assay: Selectivity index, ratio of MIC for against Escherichia coli isolate 210737 to MIC for Escherichia coli isolate 210737 in presence of BPL
Escherichia coli [8] = assay: Antibacterial activity against extended-spectrum beta-lactamase producing Escherichia coli isolate 212648 after 18 hrs in presence of BPL by CLSI broth microdilution method; settings: isolate 212648, 18 h; method in brief: as §1
Escherichia coli [9] = assay: Selectivity index, ratio of MIC for against extended-spectrum beta-lactamase producing Escherichia coli isolate 212648 to MIC for extended-spectrum beta-lactamase producing Escherichia coli isolate 212648 in presence of BPL
Escherichia coli [10] = assay: Antibacterial activity against extended-spectrum beta-lactamase producing Escherichia coli isolate 209285 after 18 hrs by CLSI broth microdilution method; settings: isolate 209285, 18 h
Escherichia coli [11] = assay: Antibacterial activity against extended-spectrum beta-lactamase producing Escherichia coli isolate 209285 after 18 hrs in presence of BPL by CLSI broth microdilution method; settings: isolate 209285, 18 h; method in brief: as §1
Escherichia coli [12] = assay: Selectivity index, ratio of MIC for against extended-spectrum beta-lactamase producing Escherichia coli isolate 209285 to MIC for extended-spectrum beta-lactamase producing Escherichia coli isolate 209285 in presence of BPL
Escherichia coli [13] = assay: Antibacterial activity against extended-spectrum beta-lactamase producing Escherichia coli isolate 106342 after 18 hrs by CLSI broth microdilution method; settings: isolate 106342, 18 h
Escherichia coli [14] = assay: Antibacterial activity against extended-spectrum beta-lactamase producing Escherichia coli isolate 106342 after 18 hrs in presence of BPL by CLSI broth microdilution method; settings: isolate 106342, 18 h; method in brief: as §1
Escherichia coli [15] = assay: Selectivity index, ratio of MIC for against extended-spectrum beta-lactamase producing Escherichia coli isolate 106342 to MIC for extended-spectrum beta-lactamase producing Escherichia coli isolate 106342 in presence of BPL
Klebsiella pneumoniae [16] = assay: Antibacterial activity against KPC-2 producing Klebsiella pneumoniae isolate 212423 after 18 hrs by CLSI broth microdilution method; settings: isolate 212423, 18 h
Klebsiella pneumoniae [17] = assay: Antibacterial activity against KPC-2 producing Klebsiella pneumoniae isolate 212423 after 18 hrs in presence of BPL by CLSI broth microdilution method; settings: isolate 212423, 18 h; method in brief: as §1
Klebsiella pneumoniae [18] = assay: Selectivity index, ratio of MIC for against KPC-2 producing Klebsiella pneumoniae isolate 212423 to MIC for against KPC-2 producing Klebsiella pneumoniae isolate 212423 in presence of BPL
Klebsiella pneumoniae [19] = assay: Antibacterial activity against KPC-2 producing Klebsiella pneumoniae isolate 209632 after 18 hrs by CLSI broth microdilution method; settings: isolate 209632, 18 h
Klebsiella pneumoniae [20] = assay: Antibacterial activity against KPC-2 producing Klebsiella pneumoniae isolate 209632 after 18 hrs in presence of BPL by CLSI broth microdilution method; settings: isolate 209632, 18 h; method in brief: as §1
Klebsiella pneumoniae [21] = assay: Selectivity index, ratio of MIC for against KPC-2 producing Klebsiella pneumoniae isolate 209632 to MIC for against KPC-2 producing Klebsiella pneumoniae isolate 209632 in presence of BPL
Klebsiella pneumoniae [22] = assay: Antibacterial activity against KPC-2 producing Klebsiella pneumoniae isolate 209735 after 18 hrs by CLSI broth microdilution method; settings: isolate 209735, 18 h
Klebsiella pneumoniae [23] = assay: Antibacterial activity against KPC-2 producing Klebsiella pneumoniae isolate 209735 after 18 hrs in presence of BPL by CLSI broth microdilution method; settings: isolate 209735, 18 h; method in brief: as §1
Klebsiella pneumoniae [24] = assay: Selectivity index, ratio of MIC for against KPC-2 producing Klebsiella pneumoniae isolate 209735 to MIC for against KPC-2 producing Klebsiella pneumoniae isolate 209735 in presence of BPL
Klebsiella pneumoniae [25] = assay: Antibacterial activity against KPC-2 producing Klebsiella pneumoniae isolate 212232 after 18 hrs by CLSI broth microdilution method; settings: isolate 212232, 18 h
Klebsiella pneumoniae [26] = assay: Antibacterial activity against KPC-2 producing Klebsiella pneumoniae isolate 212232 after 18 hrs in presence of BPL by CLSI broth microdilution method; settings: isolate 212232, 18 h; method in brief: as §1
Klebsiella pneumoniae [27] = assay: Selectivity index, ratio of MIC for against KPC-2 producing Klebsiella pneumoniae isolate 212232 to MIC for against KPC-2 producing Klebsiella pneumoniae isolate 212232 in presence of BPL
Klebsiella pneumoniae [28] = assay: Antibacterial activity against KPC-2 producing Klebsiella pneumoniae isolate 212229 after 18 hrs by CLSI broth microdilution method; settings: isolate 212229, 18 h
Klebsiella pneumoniae [29] = assay: Antibacterial activity against KPC-2 producing Klebsiella pneumoniae isolate 212229 after 18 hrs in presence of BPL by CLSI broth microdilution method; settings: isolate 212229, 18 h; method in brief: as §1
Klebsiella pneumoniae [30] = assay: Selectivity index, ratio of MIC for against KPC-2 producing Klebsiella pneumoniae isolate 212229 to MIC for against KPC-2 producing Klebsiella pneumoniae isolate 212229 in presence of BPL
Pseudomonas aeruginosa [31] = assay: Antibacterial activity against IMP-4 producing Pseudomonas aeruginosa isolate 212886 after 18 hrs by CLSI broth microdilution method; settings: isolate 212886, 18 h
Pseudomonas aeruginosa [32] = assay: Antibacterial activity against IMP-4 producing Pseudomonas aeruginosa isolate 212886 after 18 hrs in presence of BPL by CLSI broth microdilution method; settings: isolate 212886, 18 h; method in brief: as §1
Pseudomonas aeruginosa [33] = assay: Antibacterial activity against IMP-4 producing Pseudomonas aeruginosa isolate 209471 after 18 hrs by CLSI broth microdilution method; settings: isolate 209471, 18 h
Pseudomonas aeruginosa [34] = assay: Antibacterial activity against IMP-4 producing Pseudomonas aeruginosa isolate 209471 after 18 hrs in presence of BPL by CLSI broth microdilution method; settings: isolate 209471, 18 h; method in brief: as §1
Pseudomonas aeruginosa [35] = assay: Antibacterial activity against IMP-4 producing Pseudomonas aeruginosa isolate 208247 after 18 hrs by CLSI broth microdilution method; settings: isolate 208247, 18 h
Pseudomonas aeruginosa [36] = assay: Antibacterial activity against IMP-4 producing Pseudomonas aeruginosa isolate 208247 after 18 hrs in presence of BPL by CLSI broth microdilution method; settings: isolate 208247, 18 h; method in brief: as §1
Pseudomonas aeruginosa [37] = assay: Selectivity index, ratio of MIC for against IMP-4 producing Pseudomonas aeruginosa isolate 208247 to MIC for against IMP-4 producing Pseudomonas aeruginosa isolate 208247 in presence of BPL
Pseudomonas aeruginosa [38] = assay: Antibacterial activity against IMP-4 producing Pseudomonas aeruginosa isolate 209321 after 18 hrs by CLSI broth microdilution method; settings: isolate 209321, 18 h
Pseudomonas aeruginosa [39] = assay: Antibacterial activity against IMP-4 producing Pseudomonas aeruginosa isolate 209321 after 18 hrs in presence of BPL by CLSI broth microdilution method; settings: isolate 209321, 18 h; method in brief: as §1
Pseudomonas aeruginosa [40] = assay: Antibacterial activity against IMP-4 producing Pseudomonas aeruginosa isolate 207272 after 18 hrs by CLSI broth microdilution method; settings: isolate 207272, 18 h
Pseudomonas aeruginosa [41] = assay: Antibacterial activity against IMP-4 producing Pseudomonas aeruginosa isolate 207272 after 18 hrs in presence of BPL by CLSI broth microdilution method; settings: isolate 207272, 18 h; method in brief: as §1
Pseudomonas aeruginosa [42] = assay: Selectivity index, ratio of MIC for against IMP-4 producing Pseudomonas aeruginosa isolate 207272 to MIC for against IMP-4 producing Pseudomonas aeruginosa isolate 207272 in presence of BPL

Cc1csc(SC[C@@H]2[C@H](NC(=O)/C(=N\OC(c3cc(=O)c(O)cn3O)C(C)C)c3csc(N)n3)C(=O)N2S(=O)(=O)O)n1 (some centres not stated)
MIC (Escherichia coli [1]): 1 µg/mL (≈ 1.52 µM) | Selectivity Index (Escherichia coli [2]): 8 | MIC (Escherichia coli [3]): 0.5 µg/mL (≈ 0.758 µM) | MIC (Escherichia coli [4]): 2 µg/mL (≈ 3.03 µM) | MIC (Escherichia coli [5]): 0.25 µg/mL | MIC (Escherichia coli [6]): 0.25 µg/mL | Selectivity Index (Escherichia coli [7]): 2 | MIC (Escherichia coli [8]): 1 µg/mL | Selectivity Index (Escherichia coli [9]): 1 | MIC (Escherichia coli [10]): 2 µg/mL (≈ 3.03 µM) | MIC (Escherichia coli [11]): 1 µg/mL | Selectivity Index (Escherichia coli [12]): 2 | MIC (Escherichia coli [13]): 2 µg/mL (≈ 3.03 µM) | MIC (Escherichia coli [14]): 2 µg/mL | Selectivity Index (Escherichia coli [15]): 1 | MIC (Klebsiella pneumoniae [16]): 2 µg/mL (≈ 3.03 µM) | MIC (Klebsiella pneumoniae [17]): 1 µg/mL | Selectivity Index (Klebsiella pneumoniae [18]): 2 | MIC (Klebsiella pneumoniae [19]): 1 µg/mL (≈ 1.52 µM) | MIC (Klebsiella pneumoniae [20]): 0.5 µg/mL | Selectivity Index (Klebsiella pneumoniae [21]): 2 | MIC (Klebsiella pneumoniae [22]): 2 µg/mL (≈ 3.03 µM) | MIC (Klebsiella pneumoniae [23]): 2 µg/mL | Selectivity Index (Klebsiella pneumoniae [24]): 1 | MIC (Klebsiella pneumoniae [25]): 2 µg/mL (≈ 3.03 µM) | MIC (Klebsiella pneumoniae [26]): 1 µg/mL | Selectivity Index (Klebsiella pneumoniae [27]): 2 | MIC (Klebsiella pneumoniae [28]): 1 µg/mL (≈ 1.52 µM) | MIC (Klebsiella pneumoniae [29]): 0.5 µg/mL | Selectivity Index (Klebsiella pneumoniae [30]): 2 | MIC (Pseudomonas aeruginosa [31]): > 64 µg/mL | MIC (Pseudomonas aeruginosa [32]): > 64 µg/mL | MIC (Pseudomonas aeruginosa [33]): > 64 µg/mL | MIC (Pseudomonas aeruginosa [34]): > 64 µg/mL | MIC (Pseudomonas aeruginosa [35]): 64 µg/mL (≈ 97 µM) | MIC (Pseudomonas aeruginosa [36]): 64 µg/mL | Selectivity Index (Pseudomonas aeruginosa [37]): 1 | MIC (Pseudomonas aeruginosa [38]): > 64 µg/mL | MIC (Pseudomonas aeruginosa [39]): > 64 µg/mL | MIC (Pseudomonas aeruginosa [40]): 64 µg/mL (≈ 97 µM) | MIC (Pseudomonas aeruginosa [41]): 64 µg/mL | Selectivity Index (Pseudomonas aeruginosa [42]): 1

CC(C)C(O/N=C(\C(=O)NC1C(=O)N(S(=O)(=O)O)C1(CF)CF)c1csc(N)n1)c1cc(=O)c(O)cn1O (configuration not stated)
MIC (Escherichia coli [1]): > 64 µg/mL | MIC (Escherichia coli [3]): > 64 µg/mL | MIC (Escherichia coli [4]): > 64 µg/mL | MIC (Escherichia coli [5]): > 64 µg/mL | MIC (Escherichia coli [6]): > 64 µg/mL | MIC (Escherichia coli [8]): > 64 µg/mL | MIC (Escherichia coli [10]): > 64 µg/mL | MIC (Escherichia coli [11]): > 64 µg/mL | MIC (Escherichia coli [13]): > 64 µg/mL | MIC (Escherichia coli [14]): > 64 µg/mL | MIC (Klebsiella pneumoniae [16]): > 64 µg/mL | MIC (Klebsiella pneumoniae [17]): > 64 µg/mL | Selectivity Index (Klebsiella pneumoniae [18]): 8 | MIC (Klebsiella pneumoniae [19]): > 64 µg/mL | MIC (Klebsiella pneumoniae [20]): > 64 µg/mL | Selectivity Index (Klebsiella pneumoniae [21]): 8 | MIC (Klebsiella pneumoniae [22]): > 64 µg/mL | MIC (Klebsiella pneumoniae [23]): > 64 µg/mL | Selectivity Index (Klebsiella pneumoniae [24]): 8 | MIC (Klebsiella pneumoniae [25]): 32 µg/mL (≈ 55.1 µM) | MIC (Klebsiella pneumoniae [26]): 4 µg/mL | Selectivity Index (Klebsiella pneumoniae [27]): 8 | MIC (Klebsiella pneumoniae [28]): > 64 µg/mL | MIC (Klebsiella pneumoniae [29]): > 64 µg/mL | Selectivity Index (Klebsiella pneumoniae [30]): 8 | MIC (Pseudomonas aeruginosa [31]): > 64 µg/mL | MIC (Pseudomonas aeruginosa [32]): > 64 µg/mL | MIC (Pseudomonas aeruginosa [33]): > 64 µg/mL | MIC (Pseudomonas aeruginosa [34]): > 64 µg/mL | MIC (Pseudomonas aeruginosa [35]): > 64 µg/mL | MIC (Pseudomonas aeruginosa [36]): 64 µg/mL | MIC (Pseudomonas aeruginosa [38]): > 64 µg/mL | MIC (Pseudomonas aeruginosa [39]): > 64 µg/mL | MIC (Pseudomonas aeruginosa [40]): > 64 µg/mL | MIC (Pseudomonas aeruginosa [41]): > 64 µg/mL
